In assay [1] the target is T1, tRNA (guanine-N(1)-)-methyltransferase (Mycobacterium tuberculosis (strain ATCC 25618 / H37Rv)) (UniProt P9WFY7).
T1 sequence (whole entry): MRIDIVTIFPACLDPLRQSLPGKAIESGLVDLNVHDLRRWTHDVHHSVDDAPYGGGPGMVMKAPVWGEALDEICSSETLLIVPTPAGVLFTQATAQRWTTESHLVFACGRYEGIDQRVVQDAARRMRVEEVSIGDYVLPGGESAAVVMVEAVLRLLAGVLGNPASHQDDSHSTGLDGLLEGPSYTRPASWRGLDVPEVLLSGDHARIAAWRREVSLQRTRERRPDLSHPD
The experiment in a line: Binding affinity to full length Mycobacterium tuberculosis tRNA (guanine(37)-N1)-methyltransferase expressed in Escherichia coli BL21 (DE3) assessed as thermal stabilization of protein by measuring change in melting temperature at 0.1 mM by SYPRO orange based thermal shift assay. Put shortly:
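Thermal shift: 4 μM TrmD with 5× SYPRO Orange and ligand in 50 mM Tris-HCl pH 8, 150 mM NaCl, 1 mM MgCl2, 1 mM DTT, 0.05% Tween-20. Buffer-only control. Heated from 25 to 95 °C in a real-time PCR instrument, and Tm taken as the unfolding midpoint. Ligand levels: SAH 2 mM, inhibitors 0.1 mM.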

Assay [2] in a line: Selectivity ratio of Kd for full length Staphylococcus aureus tRNA (guanine(37)-N1)-methyltransferase expressed in Escherichia coli BL21 (DE3) to Kd for Pseudomonas aeruginosa tRNA (guanine(37)-N1)-methyltransferase (Leu5 to Asp25 residues) expressed in Escherichia coli BL21 (DE3) Rosetta T1R cells.

Consider `NC1CCN(Cc2ccc(CNC(=O)c3csc4nc[nH]c(=O)c34)cc2)CC1`, for which the ΔTm in assay [1] fell in the range of 1 to 13 °C. For the same compound, in assay [2], the Ratio lay within 100 to 300.

For orientation: ΔTm means the change in melting temperature against a reference sample.

The values above are taken from ChEMBL document CHEMBL4373727, “Thienopyrimidinone Derivatives That Inhibit Bacterial tRNA (Guanine37-N1)-Methyltransferase (TrmD) by Restructuring the Active Site with a Tyrosine-Flipping Mechanism” (J Med Chem, 2019).
